{"source": "ChEMBL document CHEMBL1240464", "about": "“Synthesis, structure and in vitro antibacterial activities of new hybrid disinfectants quaternary ammonium compounds: pyridinium and quinolinium stilbene benzenesulfonates” (2010)", "key": {"Staphylococcus aureus [1]": {"tested_on": "Staphylococcus aureus", "test": "Antibacterial activity against methicillin-resistant Staphylococcus aureus ATCC 43300 after 8 to 12 hrs by colorimetric microdilution broth technique", "format": "functional", "method_in_brief": "(§1)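 Broth microdilution with a colorimetric read-out. Bacteria were suspended in RPMI1640 with 1% Alamar Blue. Compound was dissolved in DMSO as a 25 mg/ml stock and added to the first row, then serially halved to a 128-fold final dilution. Plates were incubated at 37 °C for 8–12 h. MIC was the lowest concentration preventing the blue-to-red indicator change. Each assay was run at least three times.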"}, "Bacillus subtilis [2]": {"tested_on": "Bacillus subtilis", "test": "Antibacterial activity against Bacillus subtilis after 8 to 12 hrs by colorimetric microdilution broth technique", "format": "functional", "method_in_brief": "(§2)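 Broth microdilution in RPMI1640. Bacterial suspension in RPMI1640 is mixed with 1% Alamar Blue. Sample dissolved in DMSO at 25 mg/ml (stock) is added to the first row, then serially diluted two-fold down the plate to 128-fold. Plates are incubated at 37 °C for 8–12 h. MIC is the lowest concentration preventing the Alamar Blue change from blue to red. At least three repeats.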"}, "Enterococcus faecalis [3]": {"tested_on": "Enterococcus faecalis", "test": "Antibacterial activity against vancomycin-resistant Enterococcus faecalis ATCC 51299 after 8 to 12 hrs by colorimetric microdilution broth technique", "format": "functional", "method_in_brief": "as §1"}, "Enterococcus faecalis [4]": {"tested_on": "Enterococcus faecalis", "test": "Antibacterial activity against Enterococcus faecalis TISTR459 after 8 to 12 hrs by colorimetric microdilution broth technique", "format": "functional", "method_in_brief": "as §1"}, "Shigella sonnei [5]": {"tested_on": "Shigella sonnei", "test": "Antibacterial activity against Shigella sonnei after 8 to 12 hrs by colorimetric microdilution broth technique", "format": "functional", "method_in_brief": "as §2"}, "Staphylococcus aureus [6]": {"tested_on": "Staphylococcus aureus", "test": "Antibacterial activity against Staphylococcus aureus TISTR517 at up to 300 ug/ml after 8 to 12 hrs by colorimetric microdilution broth technique", "format": "functional, organism-based", "method_in_brief": "as §2"}, "Bacillus subtilis [7]": {"tested_on": "Bacillus subtilis", "test": "Antibacterial activity against Bacillus subtilis at up to 300 ug/ml after 8 to 12 hrs by colorimetric microdilution broth technique", "format": "functional, organism-based", "method_in_brief": "as §2"}, "Enterococcus faecalis [8]": {"tested_on": "Enterococcus faecalis", "test": "Antibacterial activity against vancomycin-resistant Enterococcus faecalis ATCC 51299 at up to 300 ug/ml after 8 to 12 hrs by colorimetric microdilution broth technique", "format": "functional, organism-based", "method_in_brief": "as §1"}, "Enterococcus faecalis [9]": {"tested_on": "Enterococcus faecalis", "test": "Antibacterial activity against Enterococcus faecalis TISTR459 at up to 300 ug/ml after 8 to 12 hrs by colorimetric microdilution broth technique", "format": "functional, organism-based", "method_in_brief": "as §2"}, "Pseudomonas aeruginosa [10]": {"tested_on": "Pseudomonas aeruginosa", "test": "Antibacterial activity against Pseudomonas aeruginosa at up to 300 ug/ml after 8 to 12 hrs by colorimetric microdilution broth technique", "format": "functional, organism-based", "method_in_brief": "as §2"}, "Salmonella typhi [11]": {"tested_on": "Salmonella typhi", "test": "Antibacterial activity against Salmonella typhi at up to 300 ug/ml after 8 to 12 hrs by colorimetric microdilution broth technique", "format": "functional, organism-based", "settings": "Salmonella enterica subsp. enterica serovar Typhi", "method_in_brief": "as §1"}, "Shigella sonnei [12]": {"tested_on": "Shigella sonnei", "test": "Antibacterial activity against Shigella sonnei at up to 300 ug/ml after 8 to 12 hrs by colorimetric microdilution broth technique", "format": "functional, organism-based", "method_in_brief": "as §2"}, "Staphylococcus aureus [13]": {"tested_on": "Staphylococcus aureus", "test": "Antibacterial activity against Staphylococcus aureus TISTR517 after 8 to 12 hrs by colorimetric microdilution broth technique", "format": "functional", "method_in_brief": "as §2"}, "Pseudomonas aeruginosa [14]": {"tested_on": "Pseudomonas aeruginosa", "test": "Antibacterial activity against Pseudomonas aeruginosa after 8 to 12 hrs by colorimetric microdilution broth technique", "format": "functional", "method_in_brief": "as §2"}, "Salmonella typhi [15]": {"tested_on": "Salmonella typhi", "test": "Antibacterial activity against Salmonella typhi after 8 to 12 hrs by colorimetric microdilution broth technique", "format": "functional, Salmonella enterica subsp. enterica serovar Typhi", "settings": "Salmonella enterica", "method_in_brief": "as §1"}}, "note": "Calls of active or inactive are those of the source. No cut-off for these calls is given here."}
{"smiles": "CCOc1ccc(/C=C/c2ccc3ccccc3[n+]2C)cc1.O=S(=O)([O-])c1ccc(Cl)cc1", "values": [{"measurement": "MIC", "setting": "Staphylococcus aureus [1]", "value": 2.34, "unit": "µg/mL"}, {"measurement": "MIC", "setting": "Bacillus subtilis [2]", "value": 75, "unit": "µg/mL"}, {"measurement": "MIC", "setting": "Enterococcus faecalis [3]", "value": 150, "unit": "µg/mL"}, {"measurement": "MIC", "setting": "Enterococcus faecalis [4]", "value": 75, "unit": "µg/mL"}, {"measurement": "MIC", "setting": "Shigella sonnei [5]", "value": 300, "unit": "µg/mL"}]}
{"smiles": "CCOc1ccc(/C=C/c2cccc[n+]2C)cc1.Nc1ccc(S(=O)(=O)[O-])cc1", "values": [{"measurement": "MIC", "setting": "Staphylococcus aureus [6]", "value": "inactive"}, {"measurement": "MIC", "setting": "Bacillus subtilis [7]", "value": "inactive"}, {"measurement": "MIC", "setting": "Enterococcus faecalis [8]", "value": "inactive"}, {"measurement": "MIC", "setting": "Enterococcus faecalis [9]", "value": "inactive"}, {"measurement": "MIC", "setting": "Pseudomonas aeruginosa [10]", "value": "inactive"}, {"measurement": "MIC", "setting": "Salmonella typhi [11]", "value": "inactive"}, {"measurement": "MIC", "setting": "Shigella sonnei [12]", "value": "inactive"}]}
{"smiles": "CCOc1ccc(/C=C/c2cccc[n+]2C)cc1.COc1ccc(S(=O)(=O)[O-])cc1", "values": [{"measurement": "MIC", "setting": "Staphylococcus aureus [1]", "value": 150, "unit": "µg/mL"}]}
{"smiles": "CN(C)c1ccc(/C=C/c2cccc[n+]2C)cc1.O=S(=O)([O-])c1ccc(Br)cc1", "values": [{"measurement": "MIC", "setting": "Staphylococcus aureus [6]", "value": "inactive"}, {"measurement": "MIC", "setting": "Bacillus subtilis [7]", "value": "inactive"}, {"measurement": "MIC", "setting": "Enterococcus faecalis [8]", "value": "inactive"}, {"measurement": "MIC", "setting": "Enterococcus faecalis [9]", "value": "inactive"}, {"measurement": "MIC", "setting": "Pseudomonas aeruginosa [10]", "value": "inactive"}, {"measurement": "MIC", "setting": "Salmonella typhi [11]", "value": "inactive"}, {"measurement": "MIC", "setting": "Shigella sonnei [12]", "value": "inactive"}]}
{"smiles": "CCOc1ccc(/C=C/c2cccc[n+]2C)cc1.O=S(=O)([O-])c1ccc(Br)cc1", "values": [{"measurement": "MIC", "setting": "Staphylococcus aureus [6]", "value": "inactive"}, {"measurement": "MIC", "setting": "Bacillus subtilis [7]", "value": "inactive"}, {"measurement": "MIC", "setting": "Enterococcus faecalis [8]", "value": "inactive"}, {"measurement": "MIC", "setting": "Enterococcus faecalis [9]", "value": "inactive"}, {"measurement": "MIC", "setting": "Pseudomonas aeruginosa [10]", "value": "inactive"}]}
{"smiles": "CCOc1ccc(/C=C/c2cccc[n+]2C)cc1.[I-]", "values": [{"measurement": "MIC", "setting": "Staphylococcus aureus [1]", "value": 37.5, "unit": "µg/mL"}, {"measurement": "MIC", "setting": "Shigella sonnei [5]", "value": 300, "unit": "µg/mL"}]}
{"smiles": "CCOc1ccc(/C=C/c2ccc3ccccc3[n+]2C)cc1.[I-]", "values": [{"measurement": "MIC", "setting": "Staphylococcus aureus [1]", "value": 2.34, "unit": "µg/mL"}, {"measurement": "MIC", "setting": "Bacillus subtilis [2]", "value": 37.5, "unit": "µg/mL"}, {"measurement": "MIC", "setting": "Enterococcus faecalis [3]", "value": 37.5, "unit": "µg/mL"}, {"measurement": "MIC", "setting": "Enterococcus faecalis [4]", "value": 75, "unit": "µg/mL"}, {"measurement": "MIC", "setting": "Shigella sonnei [5]", "value": 150, "unit": "µg/mL"}]}
{"smiles": "CCOc1ccc(/C=C/c2cccc[n+]2C)cc1.Cc1ccc(S(=O)(=O)[O-])cc1", "values": [{"measurement": "MIC", "setting": "Staphylococcus aureus [1]", "value": 37.5, "unit": "µg/mL"}, {"measurement": "MIC", "setting": "Staphylococcus aureus [13]", "value": 150, "unit": "µg/mL"}, {"measurement": "MIC", "setting": "Bacillus subtilis [2]", "value": 300, "unit": "µg/mL"}, {"measurement": "MIC", "setting": "Enterococcus faecalis [3]", "value": 300, "unit": "µg/mL"}, {"measurement": "MIC", "setting": "Enterococcus faecalis [4]", "value": 150, "unit": "µg/mL"}, {"measurement": "MIC", "setting": "Pseudomonas aeruginosa [14]", "value": 37.5, "unit": "µg/mL"}, {"measurement": "MIC", "setting": "Salmonella typhi [15]", "value": 150, "unit": "µg/mL"}, {"measurement": "MIC", "setting": "Shigella sonnei [5]", "value": 150, "unit": "µg/mL"}]}
{"smiles": "CCOc1ccc(/C=C/c2ccc3ccccc3[n+]2C)cc1.O=S(=O)([O-])c1ccc(Br)cc1", "values": [{"measurement": "MIC", "setting": "Pseudomonas aeruginosa [10]", "value": "inactive"}, {"measurement": "MIC", "setting": "Salmonella typhi [11]", "value": "inactive"}]}
